Reference: ChEMBL document CHEMBL4014327 (J Med Chem, 2017)
Converted amounts (≈) assume the structure as drawn. The source made the active and inactive calls. No cut-off for these calls is given here.

Assays:
[1] = Apparent permeability in RRCK cells from apical to basolateral side; format: ADME, cell-based, Canis lupus familiaris, MDCKII-LE; details: dog, MDCK
Summary of the method: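 RRCK cell monolayer permeability assay; apparent permeability reported in cm/s.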

[2] = Apparent intrinsic clearance in human liver microsomes; format: ADME, microsome; details: read-out: CLH(app)
[3] = biological target: T1, Interleukin-1 receptor-associated kinase 4 (Homo sapiens, UniProt Q9NWZ3); experiment: Inhibition of N-terminal His6-tagged human full length IRAK4 preincubated for 20 mins followed by biotinylated-AGAGRDKYKTLRQIR substrate addition in presence of ATP measured after 60 mins by DELFIA method
T1 sequence (Q9NWZ3 whole entry): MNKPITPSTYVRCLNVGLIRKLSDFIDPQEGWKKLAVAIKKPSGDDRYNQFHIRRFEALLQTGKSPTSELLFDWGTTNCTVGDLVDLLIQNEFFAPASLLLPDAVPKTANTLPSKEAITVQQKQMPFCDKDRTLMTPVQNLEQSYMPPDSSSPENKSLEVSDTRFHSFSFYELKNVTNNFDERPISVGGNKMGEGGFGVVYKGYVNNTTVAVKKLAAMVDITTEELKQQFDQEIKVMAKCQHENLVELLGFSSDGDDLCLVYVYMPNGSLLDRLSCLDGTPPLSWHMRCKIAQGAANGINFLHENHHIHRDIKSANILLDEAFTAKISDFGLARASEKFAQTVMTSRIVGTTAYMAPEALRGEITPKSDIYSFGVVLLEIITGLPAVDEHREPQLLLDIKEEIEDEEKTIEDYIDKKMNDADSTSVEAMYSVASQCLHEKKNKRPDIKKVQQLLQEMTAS

[4] = biological target: T1, Interleukin-1 receptor-associated kinase 4; experiment: Inhibition of IRAK4 in human PBMC assessed as reduction in R848-stimulated TNF alpha production after 3 hrs
[5] = Lipophilicity, log D of compound; format: physicochemical; details: octanol/water
[6] = biological target: T2, Interleukin-1 receptor-associated kinase 4 (Homo sapiens) (UniProt Q9NWZ3); details: 909 uM
T2 sequence (whole entry): T1 sequence (Q9NWZ3 whole entry)

[7] = biological target: T2, Interleukin-1 receptor-associated kinase 4 (Homo sapiens); details: 236 uM
Rattus norvegicus [8] = experiment: Antiinflammatory activity in Lewis rat CIA model assessed as reduction in paw swelling at 30 mg/kg, po bid treated on day 11 post immunization for 8 days by plethysmographic method; format: functional, organism-based
Summary of the method: (§1)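 Female Lewis rats (about 7−9 weeks old, n = 10 per group) immunized on day 0 with bovine type II collagen in incomplete Freund's adjuvant and boosted on day 7. Oral dosing twice daily as solution or suspension in vehicle (0.5% methylcellulose, 2% Tween 80 in water), vehicle-only controls. Paw volume measured daily by plethysmograph, body weight recorded daily.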

Rattus norvegicus [9] = experiment: In vivo receptor occupancy at IRAK4 in spleen of Lewis rat CIA model at 100 mg/kg, po measured at 1 hr postdose; format: functional
Summary of the method: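 Lewis female rats (7–9 wk, n = 10/group), immunized with bovine type II collagen/IFA on day 0 and boosted day 7. Oral dosing twice daily in therapeutic mode (started after disease onset), vehicle 0.5% methylcellulose, 2% Tween 80 in water. Spleens sampled 1 h postdose, flash frozen. Kinase occupancy measured by KiNativ profiling with an ATP-competitive probe.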

[10] = biological target: Voltage-gated inwardly rectifying potassium channel KCNH2 (Homo sapiens, UniProt Q12809); experiment: Inhibition of human ERG
Voltage-gated inwardly rectifying potassium channel KCNH2, sequence (Q12809 whole entry): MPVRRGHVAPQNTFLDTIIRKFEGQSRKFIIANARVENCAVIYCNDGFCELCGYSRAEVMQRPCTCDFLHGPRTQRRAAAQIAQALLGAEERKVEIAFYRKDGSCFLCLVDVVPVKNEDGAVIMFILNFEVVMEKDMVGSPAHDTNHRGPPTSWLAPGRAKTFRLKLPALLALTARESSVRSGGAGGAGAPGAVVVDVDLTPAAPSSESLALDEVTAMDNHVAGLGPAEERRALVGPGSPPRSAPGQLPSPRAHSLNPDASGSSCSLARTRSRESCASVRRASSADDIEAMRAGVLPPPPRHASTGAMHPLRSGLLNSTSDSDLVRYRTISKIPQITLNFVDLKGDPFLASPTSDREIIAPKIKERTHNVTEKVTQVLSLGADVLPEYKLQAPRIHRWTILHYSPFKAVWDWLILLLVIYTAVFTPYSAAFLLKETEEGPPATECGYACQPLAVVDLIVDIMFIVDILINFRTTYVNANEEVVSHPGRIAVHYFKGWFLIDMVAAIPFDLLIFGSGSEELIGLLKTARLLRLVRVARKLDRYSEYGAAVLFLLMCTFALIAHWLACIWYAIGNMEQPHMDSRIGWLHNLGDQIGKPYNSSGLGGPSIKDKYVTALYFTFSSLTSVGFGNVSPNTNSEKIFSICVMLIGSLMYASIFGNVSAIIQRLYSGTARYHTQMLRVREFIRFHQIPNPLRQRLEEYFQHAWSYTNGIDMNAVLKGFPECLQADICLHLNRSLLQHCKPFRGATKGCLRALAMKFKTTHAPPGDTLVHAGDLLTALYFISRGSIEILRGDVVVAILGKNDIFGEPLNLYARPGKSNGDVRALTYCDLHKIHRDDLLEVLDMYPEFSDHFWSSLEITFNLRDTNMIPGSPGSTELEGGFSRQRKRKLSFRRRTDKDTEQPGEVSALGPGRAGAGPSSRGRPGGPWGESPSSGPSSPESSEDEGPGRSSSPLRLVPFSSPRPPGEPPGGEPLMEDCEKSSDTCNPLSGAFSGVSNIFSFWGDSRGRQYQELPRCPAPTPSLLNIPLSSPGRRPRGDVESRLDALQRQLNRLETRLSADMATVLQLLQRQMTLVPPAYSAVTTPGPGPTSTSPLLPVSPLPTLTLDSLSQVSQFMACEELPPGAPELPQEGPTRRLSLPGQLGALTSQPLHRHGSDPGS

[11] = Half life in rat; format: ADME; details: in vivo
[12] = Fraction unbound in human plasma; format: ADME, cell-free
Summary of the method: (§2)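 Fraction unbound in plasma measured by equilibrium dialysis.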

[13] = biological target: T2, Interleukin-1 receptor-associated kinase 4 (Homo sapiens); experiment: Inhibition of IRAK4 in human THP1 cell lysate
[14] = Oral bioavailability in rat; format: ADME, organism-based; details: in vivo
[15] = Fraction unbound in rat plasma; format: ADME, cell-free; summary of the method: as §2
CYP2C8 = CYP2C8 (Homo sapiens, UniProt P10632); experiment: Inhibition of CYP2C8 in human liver microsomes at 3 uM; format: ADME
CYP2C8, sequence (P10632 whole entry): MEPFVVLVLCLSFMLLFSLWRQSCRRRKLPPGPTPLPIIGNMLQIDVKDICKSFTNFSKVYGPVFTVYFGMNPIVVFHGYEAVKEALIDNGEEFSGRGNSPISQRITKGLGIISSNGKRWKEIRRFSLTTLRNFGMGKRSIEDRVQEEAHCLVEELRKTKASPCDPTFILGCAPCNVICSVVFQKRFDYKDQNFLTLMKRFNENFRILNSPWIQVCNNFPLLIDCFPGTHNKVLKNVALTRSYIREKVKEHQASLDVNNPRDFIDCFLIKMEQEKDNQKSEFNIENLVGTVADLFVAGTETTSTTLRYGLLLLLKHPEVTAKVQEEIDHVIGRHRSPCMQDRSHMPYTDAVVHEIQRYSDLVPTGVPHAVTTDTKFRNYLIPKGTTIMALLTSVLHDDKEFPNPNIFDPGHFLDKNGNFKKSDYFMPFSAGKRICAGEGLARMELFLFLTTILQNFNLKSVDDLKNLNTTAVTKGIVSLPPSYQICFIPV

CYP2D6 = CYP2D6 (Homo sapiens, UniProt P10635); experiment: Inhibition of CYP2D6 in human liver microsomes at 3 uM; format: ADME
CYP2D6, sequence (P10635 whole entry): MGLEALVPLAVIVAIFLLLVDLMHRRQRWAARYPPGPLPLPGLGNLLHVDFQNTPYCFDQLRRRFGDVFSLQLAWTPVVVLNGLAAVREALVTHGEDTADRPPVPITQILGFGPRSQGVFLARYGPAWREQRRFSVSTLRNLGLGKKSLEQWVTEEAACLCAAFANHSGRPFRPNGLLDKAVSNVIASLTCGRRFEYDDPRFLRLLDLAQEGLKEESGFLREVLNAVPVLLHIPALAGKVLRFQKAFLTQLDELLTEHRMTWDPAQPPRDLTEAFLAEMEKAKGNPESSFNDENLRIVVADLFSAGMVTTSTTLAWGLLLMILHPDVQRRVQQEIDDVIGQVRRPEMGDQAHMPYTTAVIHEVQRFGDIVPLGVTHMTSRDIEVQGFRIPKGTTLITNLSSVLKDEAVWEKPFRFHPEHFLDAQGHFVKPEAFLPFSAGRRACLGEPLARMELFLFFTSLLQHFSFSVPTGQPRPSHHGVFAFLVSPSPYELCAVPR

CYP3A4 = CYP3A4 (Homo sapiens, UniProt P08684); experiment: Inhibition of CYP3A4 in human liver microsomes at 3 uM; format: ADME
CYP3A4, sequence (P08684 whole entry): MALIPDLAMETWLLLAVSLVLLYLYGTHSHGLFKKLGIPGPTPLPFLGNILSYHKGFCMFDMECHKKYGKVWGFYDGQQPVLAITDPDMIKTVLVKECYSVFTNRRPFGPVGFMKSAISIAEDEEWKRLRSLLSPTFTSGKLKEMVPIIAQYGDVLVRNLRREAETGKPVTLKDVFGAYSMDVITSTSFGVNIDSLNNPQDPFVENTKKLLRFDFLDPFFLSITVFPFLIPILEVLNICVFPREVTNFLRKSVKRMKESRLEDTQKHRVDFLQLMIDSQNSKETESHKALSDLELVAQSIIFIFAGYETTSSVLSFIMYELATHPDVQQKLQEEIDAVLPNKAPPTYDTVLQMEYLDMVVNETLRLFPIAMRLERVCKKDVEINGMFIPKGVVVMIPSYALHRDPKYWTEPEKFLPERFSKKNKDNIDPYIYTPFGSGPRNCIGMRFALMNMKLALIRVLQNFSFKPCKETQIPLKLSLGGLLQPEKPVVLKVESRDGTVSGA

Rattus norvegicus [16] = experiment: In vivo receptor occupancy at IRAK4 in spleen of po dosed Lewis rat CIA model measured at 1 hr postdose; format: functional, organism-based
CYP2C9 = CYP2C9 (Homo sapiens, UniProt P11712); experiment: Inhibition of CYP2C9 in human liver microsomes at 3 uM; format: ADME
CYP2C9, sequence (P11712 whole entry): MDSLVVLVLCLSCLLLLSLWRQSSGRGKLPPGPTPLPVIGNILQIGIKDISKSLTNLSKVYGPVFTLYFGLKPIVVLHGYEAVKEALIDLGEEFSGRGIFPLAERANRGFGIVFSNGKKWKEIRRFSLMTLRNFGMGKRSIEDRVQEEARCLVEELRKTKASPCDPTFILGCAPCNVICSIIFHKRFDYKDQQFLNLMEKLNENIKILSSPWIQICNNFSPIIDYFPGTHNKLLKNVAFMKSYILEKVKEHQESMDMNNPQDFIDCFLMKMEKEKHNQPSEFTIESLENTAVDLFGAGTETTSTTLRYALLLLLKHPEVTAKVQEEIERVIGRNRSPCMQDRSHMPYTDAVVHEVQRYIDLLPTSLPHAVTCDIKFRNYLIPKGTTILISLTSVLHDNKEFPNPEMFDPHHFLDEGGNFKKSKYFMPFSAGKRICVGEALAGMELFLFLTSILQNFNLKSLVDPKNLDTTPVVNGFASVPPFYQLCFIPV

[17] = Thermodynamic solubility of compound at pH 6.5; format: physicochemical; details: buffer, read-out: Therm_solubility
Rattus norvegicus [18] = experiment: Clearance in iv dosed rat; format: ADME, organism-based; details: in vivo
CYP1A2 = CYP1A2 (Homo sapiens, UniProt P05177); experiment: Inhibition of CYP1A2 in human liver microsomes at 3 uM; format: ADME
CYP1A2, sequence (P05177 whole entry): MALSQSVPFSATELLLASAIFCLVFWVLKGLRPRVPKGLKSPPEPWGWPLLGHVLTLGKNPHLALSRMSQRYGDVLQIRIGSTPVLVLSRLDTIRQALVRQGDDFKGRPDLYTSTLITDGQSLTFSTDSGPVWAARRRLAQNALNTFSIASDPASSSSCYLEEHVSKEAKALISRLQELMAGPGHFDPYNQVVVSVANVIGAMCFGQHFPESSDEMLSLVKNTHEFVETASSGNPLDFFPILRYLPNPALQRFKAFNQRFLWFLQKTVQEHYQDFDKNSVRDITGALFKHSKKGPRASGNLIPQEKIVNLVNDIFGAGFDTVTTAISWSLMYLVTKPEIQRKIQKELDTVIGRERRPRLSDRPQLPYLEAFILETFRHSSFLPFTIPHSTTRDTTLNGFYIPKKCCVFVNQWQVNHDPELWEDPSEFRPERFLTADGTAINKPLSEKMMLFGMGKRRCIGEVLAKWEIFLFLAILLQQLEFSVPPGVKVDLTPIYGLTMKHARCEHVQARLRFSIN

Rattus norvegicus [19] = experiment: Antiinflammatory activity in Lewis rat CIA model assessed as reduction in paw swelling at 100 mg/kg, po bid treated on day 11 post immunization for 8 days by plethysmographic method; format: functional, organism-based; summary of the method: as §1

Papp A→B [1] [×10⁻⁶ cm/s] | microsomal CLint [2] [µL/min/mg] | SMILES | other results
11.7 | < 8 | COc1cc2c(OC[C@H]3NC(=O)[C@@H]4C[C@H]34)nccc2cc1C(N)=O | 
 |  | CC(C)Oc1cc2c(-c3ccc(C#N)cc3)cccc2cc1C(N)=O | IC50 [3]: 71.9 nM
10.5 |  | CC(C)Oc1cc2c(OC[C@H]3CCC(=O)N3)nccc2cc1C(N)=O | 
10.6 | 9 | CCOc1cc2c(OC[C@@H]3CCC(=O)N3)nccc2cc1C(N)=O | 
14.2 | 13 | COc1cc2c(OC[C@@H]3CCC(=O)N3)cccc2cc1C(N)=O | logD [5]: 1.5
5.8 | < 8 | COc1cc2c(OC[C@@H]3CCC(=O)N3)ccnc2cc1C(N)=O | 
10.4 | 12 | COc1cc2c(OC[C@H]3NC(=O)[C@H](F)[C@H]3C)nccc2cc1C(N)=O | 
16.3 | < 8 | COc1cc2c(OC[C@H]3NC(=O)[C@@]4(F)[C@@H]3[C@@H]4C)nccc2cc1C(N)=O | 
14.2 | 15 | CC[C@H]1[C@@H](COc2nccc3cc(C(N)=O)c(OC)cc23)NC(=O)[C@@H]1F | 
11.4 | 11 | CC(C)Oc1cc2c(O[C@@H]3CCCNC3)nccc2cc1C(N)=O | logD [5]: 0.7; IC50 [4]: 1550 nM; IC50 [3]: 121 nM
17.9 | 14 | CC[C@@H]1CC(=O)N[C@@H]1COc1nccc2cc(C(N)=O)c(OC)cc12 | 
13.5 | < 8 | COc1cc2c(OC[C@H]3NC(=O)[C@@H]4[C@@H](C)[C@@H]43)nccc2cc1C(N)=O | 
2.8 |  | CC(C)Oc1cc2c(O[C@@H]3CCCNC3)ccnc2cc1C(N)=O | logD [5]: 0.4; IC50 [3]: 146 nM
 |  | CC(C)Oc1ccccc1C(N)=O | inhibition [6]: > 50%; inhibition [7]: > 10%; IC50 [3]: 55000 nM
10.5 | < 9 | COc1cc2c(OC[C@H]3NC(=O)C[C@H]3C)nccc2cc1C(N)=O | 
9.9 | < 9 | COc1cc2c(OC[C@H]3NC(=O)[C@@H](F)[C@H]3C)nccc2cc1C(N)=O | 
9.9 | 9 | COc1cc2c(OC[C@@H]3CCC(=O)N3)nccc2cc1C(N)=O | half-life [11]: 1 h; bioavailability [14]: 44%; logD [5]: 0.9; clearance (Rattus norvegicus [18]): 35 mL/min/kg
15.8 | 9 | COc1cc2c(OC[C@H]3NC(=O)[C@@H](C)[C@H]3C)nccc2cc1C(N)=O | 
13.9 | 32 | COc1cc2c(OC[C@H]3NC(=O)[C@H](C)[C@H]3C)nccc2cc1C(N)=O | 
 |  | CC(C)Oc1cc2ccccc2cc1C(N)=O | IC50 [3]: 2090 nM

SMILES | Papp A→B [1] [×10⁻⁶ cm/s] | microsomal CLint [2] [µL/min/mg] | other results
COC[C@@H]1CC(=O)N[C@@H]1COc1nccc2cc(C(N)=O)c(OC)cc12 | 12.5 | < 8 | IC50 [4]: 373 nM
CCC[C@@H]1CC(=O)N[C@@H]1COc1nccc2cc(C(N)=O)c(OC)cc12 | 18.9 | 44 | IC50 [4]: 28.4 nM
CC(C)Oc1cc2c(OC[C@@H]3CCC(=O)N3)nccc2cc1C(N)=O | 10.7 | 10 | Activity (Rattus norvegicus [8]): Active; Occ (Rattus norvegicus [9]): 80%; IC50 [10]: > 30000 nM; half-life [11]: 1.2 h; fraction unbound [12]: 0.29; inhibition [13]: Active; bioavailability [14]: 57%; fraction unbound [15]: 0.21; inhibition at 3 µM (CYP2C8): < 10%; inhibition at 3 µM (CYP2D6): < 10%; inhibition at 3 µM (CYP3A4): < 10%; Occ (Rattus norvegicus [16]): Dose-dependent effect; inhibition at 3 µM (CYP2C9): 13.6%; solubility thermodynamic [17]: 78 µM (≈ 26.8 µg/mL); clearance (Rattus norvegicus [18]): 23 mL/min/kg; inhibition at 3 µM (CYP1A2): < 10%; Activity (Rattus norvegicus [19]): Active
